The results in this text go back to ChEMBL document CHEMBL1153877, “Lowering of 5-nitroimidazole's mutagenicity: towards optimal antiparasitic pharmacophore” (Eur J Med Chem, 2009).

Structures are written as SMILES.

The test system of one series is Trichomonas vaginalis. Briefly: Antitrichomonas activity against Trichomonas vaginalis TVR87 after 48 hrs by trypan blue staining. Type of series: functional, organism-based. Particulars: TVR87, 48 h. A digest of the protocol: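 T. vaginalis TVR87 trophozoites grown in TM 161 medium with 10% heat-inactivated horse serum, used one day after subculture in log phase. Assay at 5 × 10³ trophozoites/mL, triplicate cultures, incubated anaerobically at 37 °C for 48 h with a range of compound concentrations from DMSO stocks. DMSO 0.1% final served as negative control. Viable cells counted by trypan blue.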
As to `Cc1ccc(S(=O)(=O)Cc2nc(C)n(CC(C)O)c2[N+](=O)[O-])cc1` (stereo not given), half-maximal inhibition (IC50) was put at 124 nM. This counts as sub-micromolar.

Turning to `Cc1nc(CS(=O)(=O)c2ccc(Cl)cc2)c([N+](=O)[O-])n1CC(C)O` (stereo not given), the half-inhibitory concentration (IC50) was 732 nM.

Turning to `Cc1nc(CS(=O)(=O)c2ccc(Br)cc2)c([N+](=O)[O-])n1CC(C)O` (stereo not given), the IC50 was found to be 418 nM.

For `Cc1nc(CS(=O)(=O)c2ccccc2)c([N+](=O)[O-])n1CC(C)O` (stereo not given), inhibition was half-maximal at 615 nM (IC50).

In turn, `Cc1ncc([N+](=O)[O-])n1C` [DIMETRIDAZOLE] yielded an IC50 of 708 nM.

In turn, `Cc1ncc([N+](=O)[O-])n1CC(C)O` (stereo not given) [SECNIDAZOLE] had a concentration for half-maximal inhibition (IC50) of 810 nM. The IC50 values of the last two molecules are within 1.5-fold of each other.

System in the next series: not listed separately
Put plainly: Specificity index, ratio of IC50 for human THP1 cells to IC50 for Trichomonas vaginalis TVR87.
Details: not given
Set-up: species or system THP-1. A digest of the protocol: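 Specificity index = IC50 against THP1 cells (72 h, propidium iodide flow cytometry) divided by IC50 against T. vaginalis (48 h, trypan blue).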
Turning to `Cc1ccc(S(=O)(=O)Cc2nc(C)n(CC(C)O)c2[N+](=O)[O-])cc1` (stereo not given), the “Ratio IC50” value was >5701.

With `Cc1nc(CS(=O)(=O)c2ccc(Cl)cc2)c([N+](=O)[O-])n1CC(C)O` (stereo not given), the “Ratio IC50” value is on record as >912.

In the case of `Cc1nc(CS(=O)(=O)c2ccc(Br)cc2)c([N+](=O)[O-])n1CC(C)O` (stereo not given), the “Ratio IC50” value stood at 301.

As for `Cc1nc(CS(=O)(=O)c2ccccc2)c([N+](=O)[O-])n1CC(C)O` (stereo not given), the “Ratio IC50” value came to 679.

As for `Cc1ncc([N+](=O)[O-])n1C` [DIMETRIDAZOLE], the “Ratio IC50” value is on record as >2501.

Regarding `Cc1ncc([N+](=O)[O-])n1CC(C)O` (stereo not given) [SECNIDAZOLE], the “Ratio IC50” value is listed as >1666.

For another series, the system named is THP-1. Briefly: Cytotoxicity against human THP1 cells after 72 hrs by propidium iodide-based flow cytometry. Type of series: cell-based. As to conditions: THP-1, 72 h. In short, it runs like this: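 THP1 monocytes kept in RPMI with 10% foetal calf serum, 25 mM HEPES, 25 mM NaHCO₃ and 1% L-glutamine/penicillin-streptomycin at 37 °C, 6% CO₂. Cells at 10⁵ cells/mL exposed for 72 h to various concentrations from DMSO stocks. Drug-free and 0.5% DMSO final controls run alongside. Living cells counted by propidium iodide flow cytometry.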
On the technique in general: In flow cytometry, cells or beads pass a laser one at a time.
As for `Cc1ccc(S(=O)(=O)Cc2nc(C)n(CC(C)O)c2[N+](=O)[O-])cc1` (stereo not given), the IC50 is > 707 µM.

Regarding `Cc1nc(CS(=O)(=O)c2ccc(Cl)cc2)c([N+](=O)[O-])n1CC(C)O` (stereo not given), the half-inhibitory concentration (IC50) is > 668 µM.

Molecule `Cc1nc(CS(=O)(=O)c2ccc(Br)cc2)c([N+](=O)[O-])n1CC(C)O` (stereo not given) gave a concentration for half-maximal inhibition (IC50) of 126 µM.

In turn, `Cc1nc(CS(=O)(=O)c2ccccc2)c([N+](=O)[O-])n1CC(C)O` (stereo not given) came in with an IC50 of 418 µM. This IC50 lies about 3.3-fold higher than the previous one.

Consider `Cc1ncc([N+](=O)[O-])n1C` [DIMETRIDAZOLE], for which the half-maximal inhibitory concentration (IC50) is > 1770 µM.

For the molecule `Cc1ncc([N+](=O)[O-])n1CC(C)O` (stereo not given) [SECNIDAZOLE], the concentration for half-maximal inhibition (IC50) is > 1350 µM.

The subject of a further series is Salmonella typhimurium. Briefly: Induction of mutagenicity in Salmonella Typhimurium YG1042 assessed as number of revertant per ug after 48 hrs. The format is toxicity, organism-based. Particulars: salmonella enterica subsp. enterica serovar typhimurium. A digest of the protocol: (§1)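 YG1042, a TA100 derivative, grown overnight in Nutrient Broth No. 2 with ampicillin and kanamycin. Bacteria preincubated 60 min at 37 °C with shaking with compound in DMSO and 0.1 mL PBS (0.15 M, pH 7.4). Top agar containing histidine/biotin added, then plated on Vogel-Bonner agar. Revertants counted after 48 h. Four doses in triplicate plates; solvent control in quadruplicate. Mutagenic power given as revertants per amount of compound.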
For `Cc1ccc(S(=O)(=O)Cc2nc(C)n(CC(C)O)c2[N+](=O)[O-])cc1` (stereo not given), the Activity is listed as 6.76.

Regarding `Cc1nc(CS(=O)(=O)c2ccc(Cl)cc2)c([N+](=O)[O-])n1CC(C)O` (stereo not given), the Activity was determined as 3.72.

Take `Cc1nc(CS(=O)(=O)c2ccc(Br)cc2)c([N+](=O)[O-])n1CC(C)O` (stereo not given): the Activity is on record as 3.08.

Consider `Cc1nc(CS(=O)(=O)c2ccccc2)c([N+](=O)[O-])n1CC(C)O` (stereo not given), for which the Activity worked out at 10.76.

Consider `Cc1ncc([N+](=O)[O-])n1C` [DIMETRIDAZOLE], for which the Activity amounted to 1578.04.

Consider `Cc1ncc([N+](=O)[O-])n1CC(C)O` (stereo not given) [SECNIDAZOLE], for which the Activity is 128.44.

The next series deals with Salmonella typhimurium. Put plainly: Induction of mutagenicity in Salmonella Typhimurium TA100 assessed as number of revertant per ug after 48 hrs. The format is toxicity, organism-based. As to conditions: salmonella enterica subsp. enterica serovar typhimurium. A digest of the protocol:
(§2)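 TA100 grown overnight in Nutrient Broth No. 2 with ampicillin. Bacteria preincubated 60 min at 37 °C with shaking with compound in DMSO and 0.1 mL PBS (0.15 M, pH 7.4). Top agar containing histidine/biotin added, then plated on Vogel-Bonner agar. Revertants counted after 48 h. Four consecutive doses in triplicate plates; solvent control in quadruplicate. Mutagenic power given as revertants per amount of compound.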
Take `Cc1ccc(S(=O)(=O)Cc2nc(C)n(CC(C)O)c2[N+](=O)[O-])cc1` (stereo not given): the Activity came out at 2.07.

For `Cc1nc(CS(=O)(=O)c2ccc(Cl)cc2)c([N+](=O)[O-])n1CC(C)O` (stereo not given), the Activity is given as 2.18.

Regarding `Cc1nc(CS(=O)(=O)c2ccc(Br)cc2)c([N+](=O)[O-])n1CC(C)O` (stereo not given), the Activity was 3.36.

As for `Cc1nc(CS(=O)(=O)c2ccccc2)c([N+](=O)[O-])n1CC(C)O` (stereo not given), the Activity stood at 2.58.

With `Cc1ncc([N+](=O)[O-])n1C` [DIMETRIDAZOLE], the Activity is given as 153.8.

In the case of `Cc1ncc([N+](=O)[O-])n1CC(C)O` (stereo not given) [SECNIDAZOLE], the Activity is on record as 25.74.

Another series has as its system Salmonella typhimurium. Briefly: Induction of mutagenicity in Salmonella Typhimurium YG1042 assessed as number of revertant per nmol after 48 hrs. Type of series: toxicity, organism-based. As to conditions: salmonella enterica subsp. enterica serovar typhimurium. A digest of the protocol: as §1
On to `Cc1ccc(S(=O)(=O)Cc2nc(C)n(CC(C)O)c2[N+](=O)[O-])cc1` (stereo not given), for which the Activity is on record as 2.39.

On to `Cc1nc(CS(=O)(=O)c2ccc(Cl)cc2)c([N+](=O)[O-])n1CC(C)O` (stereo not given), for which the Activity turned out to be 1.39.

For `Cc1nc(CS(=O)(=O)c2ccc(Br)cc2)c([N+](=O)[O-])n1CC(C)O` (stereo not given), the Activity turned out to be 1.29.

Consider `Cc1nc(CS(=O)(=O)c2ccccc2)c([N+](=O)[O-])n1CC(C)O` (stereo not given), for which the Activity stood at 3.65.

As to `Cc1ncc([N+](=O)[O-])n1C` [DIMETRIDAZOLE], the Activity turned out to be 222.71.

For `Cc1ncc([N+](=O)[O-])n1CC(C)O` (stereo not given) [SECNIDAZOLE], the Activity was 23.78.

A further series deals with Salmonella typhimurium. Put plainly: Induction of mutagenicity in Salmonella Typhimurium TA100 assessed as number of revertant per nmol after 48 hrs. Type of series: toxicity, organism-based. As to conditions: salmonella enterica subsp. enterica serovar typhimurium. In short, it runs like this: as §2
For `Cc1ccc(S(=O)(=O)Cc2nc(C)n(CC(C)O)c2[N+](=O)[O-])cc1` (stereo not given), the Activity came to 0.73.

Turning to `Cc1nc(CS(=O)(=O)c2ccc(Cl)cc2)c([N+](=O)[O-])n1CC(C)O` (stereo not given), the Activity is recorded as 0.81.

`Cc1nc(CS(=O)(=O)c2ccc(Br)cc2)c([N+](=O)[O-])n1CC(C)O` (stereo not given): the Activity was 1.41.

On to `Cc1nc(CS(=O)(=O)c2ccccc2)c([N+](=O)[O-])n1CC(C)O` (stereo not given), for which the Activity amounted to 0.88.

As for `Cc1ncc([N+](=O)[O-])n1C` [DIMETRIDAZOLE], the Activity came to 21.71.

For the molecule `Cc1ncc([N+](=O)[O-])n1CC(C)O` (stereo not given) [SECNIDAZOLE], the Activity came to 4.77.

Another series deals with Salmonella typhimurium. Briefly: Induction of mutagenicity in Salmonella Typhimurium TA100 assessed as number of revertant per nmol after 48 hrs relative to metranidazole. The format is toxicity, organism-based. As to conditions: salmonella enterica subsp. enterica serovar typhimurium.
For `Cc1ccc(S(=O)(=O)Cc2nc(C)n(CC(C)O)c2[N+](=O)[O-])cc1` (stereo not given), the Activity came out at 0.09.

`Cc1nc(CS(=O)(=O)c2ccc(Cl)cc2)c([N+](=O)[O-])n1CC(C)O` (stereo not given): the Activity was found to be 0.1.

Consider `Cc1nc(CS(=O)(=O)c2ccc(Br)cc2)c([N+](=O)[O-])n1CC(C)O` (stereo not given), for which the Activity is listed as 0.17.

For the molecule `Cc1nc(CS(=O)(=O)c2ccccc2)c([N+](=O)[O-])n1CC(C)O` (stereo not given), the Activity was determined as 0.1.

Regarding `Cc1ncc([N+](=O)[O-])n1C` [DIMETRIDAZOLE], the Activity turned out to be 2.6.

As to `Cc1ncc([N+](=O)[O-])n1CC(C)O` (stereo not given) [SECNIDAZOLE], the Activity is reported as 0.57.

A further series concerns Salmonella typhimurium. Briefly: Induction of mutagenicity in Salmonella Typhimurium YG1042 assessed as number of revertant per nmol after 48 hrs relative to metranidazole. The format is toxicity, organism-based. As to conditions: salmonella enterica subsp. enterica serovar typhimurium.
As for `Cc1ccc(S(=O)(=O)Cc2nc(C)n(CC(C)O)c2[N+](=O)[O-])cc1` (stereo not given), the Activity turned out to be 0.03.

Consider `Cc1nc(CS(=O)(=O)c2ccc(Cl)cc2)c([N+](=O)[O-])n1CC(C)O` (stereo not given), for which the Activity amounted to 0.02.

On to `Cc1nc(CS(=O)(=O)c2ccc(Br)cc2)c([N+](=O)[O-])n1CC(C)O` (stereo not given), for which the Activity was 0.02.

With `Cc1nc(CS(=O)(=O)c2ccccc2)c([N+](=O)[O-])n1CC(C)O` (stereo not given), the Activity came to 0.04.

Take `Cc1ncc([N+](=O)[O-])n1C` [DIMETRIDAZOLE]: the Activity worked out at 2.64.

As to `Cc1ncc([N+](=O)[O-])n1CC(C)O` (stereo not given) [SECNIDAZOLE], the Activity came to 0.28.

A further series has as its system Salmonella typhimurium. Put plainly: Ratio of number of revertant per nmol of drug for Salmonella Typhimurium YG1042 to number of revertant per nmol of drug for Salmonella Typhimurium TA100. The format is toxicity, organism-based. As to conditions: salmonella enterica subsp. enterica serovar typhimurium.
As to `Cc1ccc(S(=O)(=O)Cc2nc(C)n(CC(C)O)c2[N+](=O)[O-])cc1` (stereo not given), the Ratio was 3.3.

For the molecule `Cc1nc(CS(=O)(=O)c2ccc(Cl)cc2)c([N+](=O)[O-])n1CC(C)O` (stereo not given), the Ratio was found to be 1.7.

`Cc1nc(CS(=O)(=O)c2ccc(Br)cc2)c([N+](=O)[O-])n1CC(C)O` (stereo not given): the Ratio came to 0.9.

Take `Cc1nc(CS(=O)(=O)c2ccccc2)c([N+](=O)[O-])n1CC(C)O` (stereo not given): the Ratio was 4.2.

As to `Cc1ncc([N+](=O)[O-])n1C` [DIMETRIDAZOLE], the Ratio is recorded as 10.3.

As to `Cc1ncc([N+](=O)[O-])n1CC(C)O` (stereo not given) [SECNIDAZOLE], the Ratio was 5.

As a reminder, the IC50 is the concentration that gives 50% inhibition. Low readings indicate higher potency, high ones lower potency.
